Measurements from ChEMBL document CHEMBL1137958, “2('),3(')-didehydro-2('),3(')-dideoxynucleosides are degraded to furfuryl alcohol under acidic conditions” (Bioorg Med Chem Lett, 2004).

Tests used:
[1] = Estimated half-life at 20 degree C in 0.05 M pH 2 NaH2PO4 buffer; type: ADME; conditions: phosphate buffer
Summary of the method: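 About 1 mg of nucleoside was dissolved in 0.05 M NaH2PO4 (pH 2.0) and stirred at ambient temperature for 24 h. Samples taken at 1 and 24 h were analysed by reverse-phase C18 HPLC, eluting with a gradient of 0.05 M triethylammonium bicarbonate to 70% acetonitrile. Half-life was estimated from the HPLC data, and TLC was run at 24 h.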

CCRF-CEM = test: Cytotoxicity was determined in CEM cells, relative to RVT; type: functional, cell-based; conditions: Homo sapiens
[2] = Cytotoxicity was determined in PBM cells, relative to RVT; type: functional, cell-based; conditions: Homo sapiens, PBMC
Vero = test: Cytotoxicity was determined in Vero cells, relative to RVT; type: functional, cell-based; conditions: Chlorocebus sabaeus
[3] = The anti-HIV-1 activity was assayed in activated human peripheral blood mononuclear (PBM) cells, relative to RVT; type: functional

half-life [1] [min] | SMILES | IC50 (CCRF-CEM) [µM] | IC50 [2] [µM] | IC50 (Vero) [µM] | EC50 [3] [µM] | EC90 [3] [µM]
< 2 | Nc1nc(O)c2ncn(C3C=CC(CO)O3)c2n1 (centres undefined) |  |  |  |  | 
41 | Nc1nc(NC2CC2)c2ncn(C3C=CC(CO)O3)c2n1 (centres undefined) |  |  |  |  | 
 | C[C@@H]1C[C@@H]([C@H](O)CC2CC(=O)NC(=O)C2)C(=O)[C@@H](C)C1 [CYCLOHEXIMIDE] | 0.08 | 0.46 | 0.53 |  | 
45 | Nc1nc(=O)n([C@@H]2C=C[C@H](CO)O2)cc1F [ELVUCITABINE] | > 100 | > 100 | > 100 | 0.067 | 1.9
 | Nc1nc(=O)[nH]cc1F [FLUCYTOSINE] | > 100 | ≥ 100 | > 100 |  | 
 | OCc1ccco1 [FURFURYL ALCOHOL] | > 100 | > 100 | > 100 | > 100 | > 100
 | Nc1nc2[nH]cnc2c(=O)[nH]1 [GUANINE] | 64.3 | > 100 | 54.9 |  | 
50000 | Cc1cn([C@H]2C=C[C@@H](CO)O2)c(=O)[nH]c1=O [STAVUDINE] |  |  |  |  | 
 | Cc1c[nH]c(=O)[nH]c1=O [THYMINE] | > 100 | > 100 | > 100 |  | 
 | Cc1cn([C@H]2C[C@H](N=[N+]=[N-])[C@@H](CO)O2)c(=O)[nH]c1=O [ZIDOVUDINE] |  | > 100 |  | 0.002 | 0.02
